Measurements published in ChEMBL document CHEMBL1136933 (J Med Chem, 2009).
Activity calls are given as the source filed them. No cut-off for these calls is given here.

Assays:
[1] = AUC (0 to 6 hrs) in Sprague-Dawley rat brain at 10 mg/kg, ip; assay type: ADME, organism-based; set-up: time < 6 hr, dose 10 mg/kg, route intraperitoneal
Procedure, shortened: (§1)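 Male Sprague-Dawley rats (225-250 g) dosed ip at 10 mg/kg as a 5 mg/ml micro-suspension in 10% Tween 80 in sterile water. Plasma and brain sampled at 0.5, 1, 3 and 6 h, three animals per time point. Quantified by protein precipitation and LC-MS/MS against an internal standard. Brain values corrected for residual blood. PK parameters derived by noncompartmental analysis.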

[2] = Selectivity ratio of EC50 for rat muscarinic M2 receptor to EC50 for human muscarinic M5 receptor
[3] = biological target: T1, Muscarinic acetylcholine receptor M5 (Homo sapiens) (UniProt P08912); experiment: Activation of human muscarinic M5 receptor expressed in CHO cells coexpressing Gq protein assessed as potentiation of acetylcholine-induced intracellular Ca2+ mobilization at 30 uM relative to acetylcholine; assay type: functional, cell-based
T1 sequence (whole entry): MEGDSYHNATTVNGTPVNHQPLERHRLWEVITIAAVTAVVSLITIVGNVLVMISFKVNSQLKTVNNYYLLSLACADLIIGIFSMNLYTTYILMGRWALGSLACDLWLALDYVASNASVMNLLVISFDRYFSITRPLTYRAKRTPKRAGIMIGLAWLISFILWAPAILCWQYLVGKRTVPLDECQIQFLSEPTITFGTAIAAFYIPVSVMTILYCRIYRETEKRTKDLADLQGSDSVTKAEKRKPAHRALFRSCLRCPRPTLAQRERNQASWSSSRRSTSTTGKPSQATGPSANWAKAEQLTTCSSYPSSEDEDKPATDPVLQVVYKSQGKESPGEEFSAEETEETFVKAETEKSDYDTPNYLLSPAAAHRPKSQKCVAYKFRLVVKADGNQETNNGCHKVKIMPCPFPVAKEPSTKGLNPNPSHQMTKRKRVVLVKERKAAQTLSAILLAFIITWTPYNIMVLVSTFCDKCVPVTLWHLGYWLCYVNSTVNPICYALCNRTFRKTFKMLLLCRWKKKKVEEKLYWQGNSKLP

[4] = biological target: Muscarinic acetylcholine receptor M3 (Homo sapiens, UniProt P20309); experiment: Activation of human muscarinic M3 receptor expressed in CHO cells coexpressing Gq protein assessed as potentiation of acetylcholine-induced intracellular Ca2+ mobilization; assay type: functional, cell-based
Sequence of Muscarinic acetylcholine receptor M3 (P20309 whole entry): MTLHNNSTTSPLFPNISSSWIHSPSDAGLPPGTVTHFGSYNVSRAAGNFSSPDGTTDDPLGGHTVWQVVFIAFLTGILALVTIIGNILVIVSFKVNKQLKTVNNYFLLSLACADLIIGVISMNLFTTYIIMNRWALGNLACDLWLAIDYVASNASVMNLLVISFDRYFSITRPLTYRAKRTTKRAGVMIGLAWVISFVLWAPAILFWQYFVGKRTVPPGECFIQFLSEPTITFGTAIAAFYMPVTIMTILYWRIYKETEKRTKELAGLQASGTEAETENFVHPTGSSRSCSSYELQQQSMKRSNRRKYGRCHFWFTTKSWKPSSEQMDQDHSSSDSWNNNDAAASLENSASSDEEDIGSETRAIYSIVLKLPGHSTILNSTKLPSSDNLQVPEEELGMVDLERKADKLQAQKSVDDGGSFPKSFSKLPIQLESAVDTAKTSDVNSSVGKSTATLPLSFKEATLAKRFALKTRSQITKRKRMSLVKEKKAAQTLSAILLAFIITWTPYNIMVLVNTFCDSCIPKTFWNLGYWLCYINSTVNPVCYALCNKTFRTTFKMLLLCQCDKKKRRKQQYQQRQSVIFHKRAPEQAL
Procedure, shortened: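 Calcium flux assay. Stable CHO lines were seeded at 5 × 10^4 cells/well (M1, M3, M5) or 6 × 10^4 cells/well (Gqi5 M2, M4) and grown overnight at 37 °C, 5% CO2. Cells were loaded 1 h at 37 °C with 2 µM Fluo-4 AM. […] At least three independent determinations, each in duplicate or more.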

[5] = AUC (0 to 6 hrs) in Sprague-Dawley rat plasma at 10 mg/kg, ip; assay type: ADME, organism-based; set-up: time < 6 hr, dose 10 mg/kg, route intraperitoneal; procedure, shortened: as §1
[6] = biological target: T2, Muscarinic acetylcholine receptor M5 (Homo sapiens, UniProt P08912); experiment: Activation of human muscarinic M5 receptor expressed in CHO cells coexpressing Gq protein assessed as potentiation of acetylcholine-induced intracellular Ca2+ mobilization; assay type: functional, cell-based
T2 sequence (P08912 whole entry): T1 sequence (whole entry)

[7] = Elimination half life in Sprague-Dawley rat brain at 10 mg/kg, ip; assay type: ADME, organism-based; set-up: dose 10 mg/kg, route intraperitoneal; settings: read-out: beta t1/2 (converted); procedure, shortened: as §1
[8] = Ratio of AUC (0 to 6 hrs) in Sprague-Dawley rat brain to AUC (0 to 6 hrs) in Sprague-Dawley rat plasma at 10 mg/kg, ip; assay type: ADME, organism-based; set-up: dose 10 mg/kg, route intraperitoneal; procedure, shortened: as §1
[9] = Cmax in Sprague-Dawley rat plasma at 10 mg/kg, ip within 1 hr; assay type: ADME, organism-based; set-up: dose 10 mg/kg, route intraperitoneal; procedure, shortened: as §1
Plasma = experiment: Elimination half life in Sprague-Dawley rat plasma at 10 mg/kg, ip; assay type: ADME, organism-based; set-up: dose 10 mg/kg, route intraperitoneal; settings: in vivo; procedure, shortened: as §1
[10] = biological target: T3, Muscarinic acetylcholine receptor M1 (Rattus norvegicus) (UniProt P08482); experiment: Activation of rat muscarinic M1 receptor expressed in CHO cells co-expressing Gq protein assessed as potentiation of acetylcholine-induced intracellular Ca2+ mobilization at 30 uM relative to acetylcholine; assay type: functional, cell-based
T3 sequence (whole entry): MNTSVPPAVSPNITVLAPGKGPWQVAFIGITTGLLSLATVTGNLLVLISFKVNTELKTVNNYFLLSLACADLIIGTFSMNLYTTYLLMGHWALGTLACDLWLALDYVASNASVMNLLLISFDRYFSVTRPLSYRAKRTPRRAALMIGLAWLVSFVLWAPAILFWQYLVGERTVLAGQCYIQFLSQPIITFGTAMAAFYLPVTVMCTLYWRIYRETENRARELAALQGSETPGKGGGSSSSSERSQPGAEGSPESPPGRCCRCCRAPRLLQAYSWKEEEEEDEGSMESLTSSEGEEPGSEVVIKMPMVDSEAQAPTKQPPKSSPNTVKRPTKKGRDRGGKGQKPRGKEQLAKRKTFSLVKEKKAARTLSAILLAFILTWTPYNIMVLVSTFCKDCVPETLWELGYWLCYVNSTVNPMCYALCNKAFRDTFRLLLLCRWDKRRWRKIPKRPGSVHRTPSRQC

[11] = biological target: T4, Muscarinic acetylcholine receptor M2 (Rattus norvegicus) (UniProt P10980); experiment: Activation of rat muscarinic M2 receptor expressed in CHO cells coexpressing chimeric Gqi5 protein assessed as potentiation of acetylcholine-induced intracellular Ca2+ mobilization up to 30 uM; assay type: functional, cell-based
T4 sequence (whole entry): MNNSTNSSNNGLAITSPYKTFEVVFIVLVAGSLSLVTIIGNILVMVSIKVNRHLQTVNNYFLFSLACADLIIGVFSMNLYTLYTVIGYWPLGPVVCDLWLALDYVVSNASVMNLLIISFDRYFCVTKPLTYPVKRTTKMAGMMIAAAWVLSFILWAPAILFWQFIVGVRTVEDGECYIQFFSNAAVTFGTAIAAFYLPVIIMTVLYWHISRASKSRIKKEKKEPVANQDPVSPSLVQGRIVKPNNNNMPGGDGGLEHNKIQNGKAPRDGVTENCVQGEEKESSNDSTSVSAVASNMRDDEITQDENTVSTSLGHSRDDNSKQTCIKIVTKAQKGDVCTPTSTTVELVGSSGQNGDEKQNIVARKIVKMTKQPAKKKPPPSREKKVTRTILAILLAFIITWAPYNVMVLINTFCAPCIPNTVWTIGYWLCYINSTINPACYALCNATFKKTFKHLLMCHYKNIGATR

[12] = Selectivity ratio of EC50 for rat muscarinic M1 receptor to EC50 for human muscarinic M5 receptor

**Q.** What does the source list for `COc1ccc(CN2C(=O)C(=O)c3cc(OC(F)(F)F)ccc32)cc1`?
**A.** AUC(0-t) at 6 h [1]: 159 ng·h/mL; Ratio EC50 [2]: > 30; %max [3]: 60.7%; EC50 [4]: > 30000 nM; AUC(0-t) at 6 h [5]: 621 ng·h/mL; EC50 [6]: 1160 nM; half-life [7]: 3.69 h; Ratio AUC [8]: 0.25; Cmax [9]: 162 ng/mL; beta t1/2 (Plasma): 4.7 h; %max [10]: 12.7%; Activity [11]: inactive; Ratio EC50 [12]: > 30
